Measured values published in ChEMBL document CHEMBL4613269, “2-((4-Arylpiperazin-1-yl)methyl)benzonitrile Derivatives as Orally Available Inhibitors of Hepatitis C Virus with a Novel Mechanism of Action” (J Med Chem, 2020).
Activity calls are given as the source filed them. No cut-off for these calls is given here.

Columns and labels:
[1] = Clearance in beagle dog at 5 mg/kg, iv measured after 0.08 to 72 hrs post dose by LC-MS/MS analysis; format: ADME, organism-based, Canis lupus familiaris; conditions: in vivo
Procedure, shortened: (§1)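 Single dose to fasted (12 h) animals: oral gavage 15 mg/kg as suspension in 0.5% CMC-Na, or iv 5 mg/kg dissolved in citric acid buffer pH 5.0 with 2.5% DMSO. Jugular vein blood on heparin at 0.08 (iv only) to 72 h. Plasma assayed by LC-MS/MS; parameters from noncompartmental analysis.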

[2] = tested on: Hepatitis C virus; assay: Antiviral activity against HCV GS4.3 infected in human Huh7.5 cells assessed as […] at 0.008 to 1 uM simultaneously treated with viral infection and measured after 72 hrs by Western blot assay; format: functional, organism-based; conditions: Hepacivirus hominis
[3] = Toxicity in Kunming mouse assessed as effect on […] level at 250 to 1000 mg/kg dosed via single oral gavage and measured on day 7 post treatment; format: organism-based; conditions: in vivo
Procedure, shortened: (§2)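 Kunming mice, 4 groups of n = 6 (3 male, 3 female). Fasted from 12 h before to 1 h after dosing. Single oral gavage of 250, 500 or 1000 mg/kg suspended in 0.5% CMC-Na, or vehicle alone. Followed for 7 days: survival, body weight before and at day 7. Day-7 blood taken for AST, ALT, urea nitrogen and creatinine.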

[4] = Clearance in Sprague-Dawley rat at 5 mg/kg, iv measured after 0.08 to 72 hrs post dose by LC-MS/MS analysis; format: ADME, organism-based; conditions: in vivo; procedure, shortened: as §1
[5] = Apparent Volume of distribution in Sprague-Dawley rat at 15 mg/kg, po measured after 0.08 to 72 hrs post dose by LC-MS/MS analysis; format: ADME, organism-based; conditions: in vivo; procedure, shortened: as §1
[6] = tested on: Hepatitis C virus; assay: Antiviral activity against HCV J6/JFH/JC1 infected in human Huh7.5 cells assessed as reduction in viral RNA levels incubated for 72 hrs by qRT-PCR analysis; format: functional, organism-based
Procedure, shortened: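 Huh7.5 cells seeded 24 h, then infected with wild-type (or mutant) HCV with compound added at the same time. Incubated 72 h. Intracellular HCV RNA measured by qRT-PCR, 2^-ΔCt method, normalized to GAPDH. Eight-step 1:5 serial dilutions in triplicate; EC50 by Reed & Muench; three independent experiments.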

[7] = Toxicity in Kunming mouse at 250 to 1000 mg/kg dosed via single oral gavage and measured on day 7 post treatment; format: organism-based; conditions: in vivo; procedure, shortened: as §2
[8] = tested on: Hepatitis C virus; assay: Antiviral activity against HCV GS4.3 infected in human Huh7.5 cells assessed as reduction in viral NS3 protein levels at 0.2 to 5 uM incubated for 72 hrs by Western blot assay; format: functional, organism-based; conditions: Hepacivirus hominis
[9] = Selectivity index, ratio of CC50 for cytotoxicity in African green monkey Vero E6 cells to EC50 for Antiviral activity against Zika virus infected in Vero E6 cells; format: toxicity, cell-based, Vero C1008; conditions: read-out: Ratio CC50/EC50
[10] = Selectivity index, ratio of CC50 for cytotoxicity in human Huh7.5 cells assessed as reduction in cell viability incubated for 96 hrs by MTT assay to EC50 for antiviral activity against HCV J6/JFH/JC1 infected in human Huh7.5 cells incubated for 72 hrs by In-Cell Western assay; format: toxicity, cell-based; conditions: read-out: Ratio CC50/EC50
Procedure, shortened: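 HCVcc (MOI=0.1) infected Huh7.5 cells co-treated with eight-step 1:5 serial dilutions, triplicate wells. After 72 h, fixed, permeabilized, and stained for HCV Core and GAPDH with IR-dye secondaries. Core normalized to GAPDH. CC50 came from MTT at 96 h in uninfected Huh7.5 cells. EC50/CC50 were derived by Reed & Muench, mean ± SD of three independent experiments.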

[11] = tested on: Hepatitis C virus; assay: Antiviral activity against HCV expressing NS3 A156T mutant by qRT-PCR analysis based by Reed-Muench method; format: functional, organism-based, Hepacivirus hominis
Procedure, shortened: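 Huh7.5 cells seeded at 3×10^4/cm², infected 24 h later with wild-type or mutant HCV stock while compound or solvent was added at the same time. Intracellular HCV RNA measured by qRT-PCR at 72 h, normalised to GAPDH, 2^-ΔCT method. EC50 by Reed & Muench from eight-step 1:5 serial dilutions, triplicate wells.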

[12] = AUC (0 to 72 hrs) in Sprague-Dawley rat at 5 mg/kg, iv measured after 0.08 to 72 hrs post dose by LC-MS/MS analysis; format: ADME, organism-based; set-up: time < 72 hr, dose 5 mg/kg, route intravenous; conditions: in vivo; procedure, shortened: as §1
[13] = tested on: Hepatitis C virus; assay: Antiviral activity against HCV genotype 1b pseudoparticle infected in human Huh7.5 cells assessed as reduction in viral replication; format: functional, organism-based; conditions: Hepacivirus hominis; subtype 1b
Procedure, shortened: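 Genotype 1b or 2a HCV pseudoparticles made by co-transfecting HEK 293T cells with envelope and luciferase-reporter HIV plasmids; input standardized by luciferase. Huh7.5 cells co-incubated with compound and HCVpp for 4 h at 37°C, washed, then luciferase read at 72 h.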

[14] = Toxicity in Kunming mouse assessed as effect on body weight at 250 to 1000 mg/kg dosed via single oral gavage and measured on day 7 post treatment; format: organism-based; conditions: in vivo; procedure, shortened: as §2
[15] = Selectivity index, ratio of CC50 for cytotoxicity in African green monkey Vero cells to EC50 for Antiviral activity against Coxsackievirus B3 infected in Vero cells; format: toxicity, cell-based; conditions: read-out: Ratio CC50/EC50
[16] = Drug level in beagle dog at 15 mg/kg, po measured after 24 hrs post dose by LC-MS/MS analysis; format: ADME, organism-based, Canis lupus familiaris; conditions: in vivo, read-out: Drug uptake; procedure, shortened: as §1
[17] = Bioavailability in Sprague-Dawley rat at 5 mg/kg, iv measured after 0.08 to 72 hrs post dose by LC-MS/MS analysis; format: ADME, organism-based; conditions: in vivo; procedure, shortened: as §1
[18] = AUC (0 to 72 hrs) in beagle dog at 15 mg/kg, po measured after 0.08 to 72 hrs post dose by LC-MS/MS analysis; format: ADME, organism-based, Canis lupus familiaris; set-up: time < 72 hr, dose 15 mg/kg, route oral; conditions: in vivo; procedure, shortened: as §1
[19] = Tmax in Sprague-Dawley rat at 15 mg/kg, po measured after 0.08 to 72 hrs post dose by LC-MS/MS analysis; format: ADME, organism-based; conditions: in vivo
[20] = Drug level in Sprague-Dawley rat at 15 mg/kg, po measured after 24 hrs post dose by LC-MS/MS analysis; format: ADME, organism-based; conditions: in vivo, read-out: Drug uptake; procedure, shortened: as §1
[21] = tested on: Hepatitis C virus; assay: Resistance index, ratio of EC50 for antiviral activity against HCV with glycoprotein E1 F291V mutant infected in human Huh7.5 cells to EC50 for Antiviral activity against HCV with wild type glycoprotein E1 infected in human Huh7.5 cells; format: functional, Hepacivirus hominis
Procedure, shortened: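 Huh7.5 cells seeded at 3×10^4/cm² and incubated 24 h, then infected with wild-type or E1 F291V mutant HCV while simultaneously treated with compound in eight-step 1:5 serial dilutions, run in triplicate. Intracellular HCV RNA was read by qRT-PCR at 72 h (2^-ΔCT, normalized to GAPDH). EC50 by Reed & Muench; the index is mutant EC50 over wild-type EC50.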

[22] = Drug level in Sprague-Dawley rat at 5 mg/kg, iv measured after 24 hrs post dose by LC-MS/MS analysis; format: ADME, organism-based; conditions: in vivo, read-out: Drug uptake; procedure, shortened: as §1
[23] = tested on: Hepatitis C virus; assay: Synergistic antiviral activity against HCV infected in human Huh7.5 cells assessed as reduction in HCV core protein level by measuring (q) value at 0.1 uM in presence of 0.1 uM sofosbuvir incubated for 72 hrs by Western blot assay based Webb method relative to control; format: functional, Hepacivirus hominis
Procedure, shortened: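 Huh7.5 cells in 6-well plates were infected with HCV in the presence of 0.1 μM test compound combined with simeprevir 0.025 μM, sofosbuvir 0.1 μM or daclatasvir 0.016 nM. Western blot at 72 h gave HCV core protein relative to actin, normalized to control. q calculated by Webb's method (q<1 antagonism, =1 addition, >1 synergy); over 3 independent experiments.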

In the case of `CN(C)CCN(C)c1ccc(C#N)c(CN2CCN(c3ccc(Cl)cc3)CC2)c1`, the clearance [1] is reported as 79.2 mL/min/kg, the Activity [2] is reported as “Active” and the Activity [3] is reported as “Non-Toxic”. The clearance [4] was 18.1 mL/min/kg, the Vz [5] was 34.83407 L/kg and the Activity ([6]; Hepacivirus hominis) was “Dose-dependent effect”. For the same compound, the EC50 ([6]; J6/JFH/JC1, Huh7.5, 72 h) was 0.022 µM, the MTD at 7 day [7] was greater than 1000 mg/kg and the Activity [8] was “inactive”. It also gave a selectivity ratio [9] of 3, a selectivity ratio [10] of 111 to 154 and an EC50 [11] of 0.0019 µM. For the same compound, the AUC(0-t) at 72 h [12] was 5420 ng·h/mL, the Activity [13] was “Dose-dependent effect” and the Activity [14] was “Non-Toxic”. For the same compound, the selectivity ratio [15] was 3, the concentration at 24 h [16] was 15.6 ng/mL and the bioavailability [17] was 59%. It also gave an AUC(0-t) at 72 h [18] of 1280 ng·h/mL, a Tmax [19] of 3.08 h and a concentration at 24 h [20] of 119 ng/mL. The “Ratio EC50” value [21] was 20, the concentration at 24 h [22] was 77 ng/mL and the Ratio [23] was 1.08.
